ChEMBL document CHEMBL3232810, “Synthesis, biological evaluation and 3D-QSAR studies of new chalcone derivatives as inhibitors of human P-glycoprotein” (Bioorg Med Chem, 2014)

Molecular target: ATP-dependent translocase ABCB1 (Homo sapiens, UniProt P08183)
Assay: Inhibition of P-gp-mediated daunorubicin efflux in human CCRF-CEM/VCR1000 cells measured within 1 hr by FACS flow cytometry
Procedure, shortened: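 CCRF vcr1000 cells kept in RPMI 1640 with 10% FCS and 1000 ng/mL vincristine; vincristine washed out 1 week before use. Cells at 1×10⁶/mL were preloaded with daunorubicin (3 µmol/L final), 30 min, 37 °C. After pelleting they were resuspended in warm medium with inhibitor, eight concentrations (1:3 serial), top 20–200 µM. Aliquots at 0, 60, 120, 180 and 240 s went into ice-cold stop solution (5 µmol/L GPV31 final). Initial efflux rates came from linear regression, and IC50 from a Hill-equation fit of rate versus concentration.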

Chain of ATP-dependent translocase ABCB1 (P08183 whole entry): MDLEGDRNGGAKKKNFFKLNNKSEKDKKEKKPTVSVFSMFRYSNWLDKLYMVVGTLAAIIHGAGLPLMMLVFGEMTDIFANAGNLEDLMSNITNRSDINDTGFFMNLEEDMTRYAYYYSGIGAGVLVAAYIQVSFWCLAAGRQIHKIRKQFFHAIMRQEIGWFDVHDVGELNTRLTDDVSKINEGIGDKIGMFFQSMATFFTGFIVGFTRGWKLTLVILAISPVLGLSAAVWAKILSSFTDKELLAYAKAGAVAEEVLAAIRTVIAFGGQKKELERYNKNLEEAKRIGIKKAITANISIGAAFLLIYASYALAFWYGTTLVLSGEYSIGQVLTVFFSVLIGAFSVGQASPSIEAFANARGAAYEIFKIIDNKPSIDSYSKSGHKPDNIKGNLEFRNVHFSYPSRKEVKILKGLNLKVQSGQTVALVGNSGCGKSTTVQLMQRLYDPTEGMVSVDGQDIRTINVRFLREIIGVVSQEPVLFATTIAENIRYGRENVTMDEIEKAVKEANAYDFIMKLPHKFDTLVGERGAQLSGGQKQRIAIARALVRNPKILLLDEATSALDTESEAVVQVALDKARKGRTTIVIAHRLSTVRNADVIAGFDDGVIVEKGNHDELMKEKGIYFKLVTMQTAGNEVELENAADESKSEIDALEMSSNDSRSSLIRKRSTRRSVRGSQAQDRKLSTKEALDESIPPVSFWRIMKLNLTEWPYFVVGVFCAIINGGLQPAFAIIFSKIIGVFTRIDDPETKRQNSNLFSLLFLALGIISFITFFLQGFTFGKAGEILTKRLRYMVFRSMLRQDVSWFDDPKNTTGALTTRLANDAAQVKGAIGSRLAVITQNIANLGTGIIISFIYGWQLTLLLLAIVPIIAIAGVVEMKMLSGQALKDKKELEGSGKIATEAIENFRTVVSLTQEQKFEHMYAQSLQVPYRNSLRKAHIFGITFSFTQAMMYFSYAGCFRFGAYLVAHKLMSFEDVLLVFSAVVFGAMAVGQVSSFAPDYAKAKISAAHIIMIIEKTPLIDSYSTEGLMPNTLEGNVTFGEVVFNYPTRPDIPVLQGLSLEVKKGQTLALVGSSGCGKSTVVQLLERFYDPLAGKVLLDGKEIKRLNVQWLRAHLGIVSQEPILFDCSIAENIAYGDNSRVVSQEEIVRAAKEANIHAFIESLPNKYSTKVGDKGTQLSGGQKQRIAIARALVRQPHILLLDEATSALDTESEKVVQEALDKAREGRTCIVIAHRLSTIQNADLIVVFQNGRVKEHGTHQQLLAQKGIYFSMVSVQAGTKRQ

SMILES | IC50 [nM]
COc1ccc2c(c1)CC/C(=C\C=C\c1cc(OC)c(OC)c(OC)c1)C2=O | 1740
COc1ccc(C(=O)/C=C/c2ccc(OC)c3ccccc23)cc1OC | 2750
COc1cc2c(cc1OC)C(=O)/C(=C/c1ccc(N(C)C)cc1)C2 | 130
COc1cc(C(=O)/C=C/c2ccccc2SC)cc(OC)c1OC | 650
COc1cc(C(=O)/C=C/c2ccc(C(=O)O)cc2)cc(OC)c1OC | 141000
COc1cc(/C=C/C(=O)c2cccc(C(=O)/C=C/c3cc(OC)c(OC)c(OC)c3)c2)cc(OC)c1OC | 140
COc1ccccc1/C=C/C=C/C(=O)c1cc(OC)c(OC)c(OC)c1 | 1380
COc1cc2c(cc1OC)C(=O)/C(=C/C=C/c1ccc(N(C)C)cc1)C2 | 40
COC(=O)C1=C(O)/C(=C/C=C/c2ccccc2OC)CCC1 | 20400

Continued by falling IC50, values first:

IC50 [nM] | SMILES
12000 | COc1ccccc1/C=C/C=C/C(=O)c1cc(OC)c(O)c(OC)c1
8510 | COc1ccccc1C(=O)/C=C/c1c(C)cc(C)cc1C
3890 | COc1ccc2c(c1)C/C(=C\C=C\c1ccccc1OC)C2=O
3550 | COc1ccc2c(c1)CC/C(=C\c1ccc3ccccc3c1)C2=O
2630 | COc1cc(/C=C/C=C2\Cc3ccc(OC)c(OC)c3C2=O)cc(OC)c1OC
2330 | COc1cc(/C=C/C=C2\Cc3ccc(OC)c(OC)c3C2=O)ccc1O
1150 | COc1ccc2c(c1)C(=O)/C(=C/C=C/c1cc(OC)c(OC)c(OC)c1)C2
870 | COc1cc(C(=O)/C=C/C=C/c2ccccc2SC)cc(OC)c1OC
140 | COc1cc2c(cc1OC)C(=O)/C(=C/C=C/c1cc(OC)c(OC)c(OC)c1)CC2
140 | COc1ccc(C(=O)/C=C/c2cccc(/C=C/C(=O)c3ccc(OC)c(OC)c3)c2)cc1OC
120 | COc1cc(C(=O)/C=C/c2cccc(/C=C/C(=O)c3cc(OC)c(OC)c(OC)c3)c2)cc(OC)c1OC
60 | COc1cc(/C=C/C=C/C(=O)c2cccc(C(=O)/C=C/C=C/c3cc(OC)c(OC)c(OC)c3)c2)cc(OC)c1OC
